pIC50: −log10 of the molar value. Calls of active or inactive are those of the source. No cut-off for these calls is given here.
Assays:
[1] = molecular target: C-C chemokine receptor type 4 (Homo sapiens) (UniProt P51679); test: Binding affinity to CCR4 at 20 uM
[2] = molecular target: C-C chemokine receptor type 5 (Homo sapiens) (UniProt P51681); test: Binding affinity to CCR5 at 20 uM
[3] = molecular target: Histamine H1 receptor (Homo sapiens) (UniProt P35367); test: Inhibition of histamine H1 receptor at 20 uM
[4] = molecular target: C-C chemokine receptor type 3 (Homo sapiens) (UniProt P51677); test: Binding affinity to CCR3 at 20 uM
[5] = molecular target: Parathyroid hormone/parathyroid hormone-related peptide receptor (Homo sapiens) (UniProt Q03431); test: Antagonist activity at human PTH/PTH-related peptide receptor expressed in human SaOS2 assessed as inhibition of DPC-AJ1951-induced cAMP production; assay type: functional, cell-based; details: SAOS-2
Outline: (§1)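 Cells lifted with EDTA after culture in DMEM with 10% FBS and refeeding 12–24 h before assay. Resuspended in HBSS/5 mM Hepes/0.1% BSA/0.5 mM IBMX, pH 7.4, and stimulated with agonist peptide with or without antagonist. cAMP read by AlphaScreen.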

[6] = molecular target: Alpha-2A adrenergic receptor (Homo sapiens) (UniProt P08913); test: Inhibition of adrenergic alpha2A receptor at 20 uM
[7] = molecular target: 5-hydroxytryptamine receptor 2C (Homo sapiens) (UniProt P28335); test: Inhibition of 5HT2C receptor at 20 uM
[8] = molecular target: Parathyroid hormone/parathyroid hormone-related peptide receptor (Rattus norvegicus) (UniProt P25961); test: Antagonist activity at rat PTH/PTH-related peptide receptor expressed in rat UMR106 cells assessed as inhibition of DPC-AJ1951-induced cAMP production; assay type: functional, cell-based; outline: as §1
[9] = molecular target: T1, Parathyroid hormone/parathyroid hormone-related peptide receptor (Homo sapiens, UniProt Q03431); test: Displacement of [125I]DPC-AJ1951 from PTH/PTH-related peptide receptor expressed in HKRK-B28 cells; assay type: cell-based
T1 sequence (Q03431 whole entry): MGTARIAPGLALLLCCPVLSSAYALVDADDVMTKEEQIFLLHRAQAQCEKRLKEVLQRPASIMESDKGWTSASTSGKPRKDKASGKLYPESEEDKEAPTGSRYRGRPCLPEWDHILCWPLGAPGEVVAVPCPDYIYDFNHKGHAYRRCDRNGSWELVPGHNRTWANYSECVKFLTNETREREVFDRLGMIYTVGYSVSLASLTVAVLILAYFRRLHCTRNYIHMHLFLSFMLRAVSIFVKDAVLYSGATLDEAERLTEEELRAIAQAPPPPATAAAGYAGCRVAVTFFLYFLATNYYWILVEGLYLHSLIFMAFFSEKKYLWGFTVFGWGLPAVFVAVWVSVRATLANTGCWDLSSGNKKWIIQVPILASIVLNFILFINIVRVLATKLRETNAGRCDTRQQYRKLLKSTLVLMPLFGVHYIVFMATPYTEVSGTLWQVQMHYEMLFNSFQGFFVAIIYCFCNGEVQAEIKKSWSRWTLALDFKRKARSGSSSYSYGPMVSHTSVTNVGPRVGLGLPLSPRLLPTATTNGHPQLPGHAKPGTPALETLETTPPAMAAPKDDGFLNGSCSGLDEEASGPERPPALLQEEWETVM
Outline: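 Whole HKRK-B28 cells plated at 30,000/well and incubated overnight at 37°C, 5% CO2. Incubated 3 h at room temperature, washed three times, bound radioactivity counted by scintillation.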

[10] = molecular target: Muscarinic acetylcholine receptor M5 (Homo sapiens) (UniProt P08912); test: Inhibition of muscarinic M5 receptor at 20 uM
[11] = molecular target: D(2) dopamine receptor (Homo sapiens) (UniProt P14416); test: Inhibition of dopamine D2 receptor at 20 uM
[12] = molecular target: C-C chemokine receptor type 2 (Homo sapiens) (UniProt P41597); test: Binding affinity to CCR2 at 20 uM
[13] = molecular target: Alpha-2C adrenergic receptor (Homo sapiens, UniProt P18825); test: Inhibition of adrenergic Alpha-2C receptor
[14] = molecular target: 5-hydroxytryptamine receptor 2A (Homo sapiens, UniProt P28223); test: Inhibition of 5HT2A receptor
[15] = molecular target: C-X-C chemokine receptor type 3 (Homo sapiens) (UniProt P49682); test: Inhibition of CXCR3 at 20 uM
[16] = molecular target: T1, Parathyroid hormone/parathyroid hormone-related peptide receptor; test: Antagonist activity at PTH/PTH-related peptide receptor expressed in HKRK-B28 cells assessed as inhibition of parathyroid hormone (1 to 34)-induced cAMP production; assay type: functional, cell-based; outline: as §1
[17] = molecular target: Alpha-1B adrenergic receptor (Homo sapiens) (UniProt P35368); test: Inhibition of adrenergic Alpha-1B receptor at 20 uM
[18] = molecular target: C-C chemokine receptor type 1 (Homo sapiens) (UniProt P32246); test: Binding affinity to CCR1 at 20 uM
[19] = molecular target: C-X-C chemokine receptor type 2 (Homo sapiens) (UniProt P25025); test: Inhibition of CXCR2 at 20 uM
[20] = molecular target: Alpha-1D adrenergic receptor (Homo sapiens, UniProt P25100); test: Inhibition of adrenergic Alpha-1D receptor
[21] = molecular target: T1, Parathyroid hormone/parathyroid hormone-related peptide receptor; test: Antagonist activity at PTH/PTH-related peptide receptor expressed in HKRK-B28 cells assessed as inhibition of DPC-AJ1951-induced cAMP production; assay type: functional, cell-based; outline: as §1
[22] = molecular target: Parathyroid hormone/parathyroid hormone-related peptide receptor (Homo sapiens) (UniProt Q03431); test: Antagonist activity at human PTH/PTH-related peptide receptor expressed in human CL0153 cells assessed as inhibition of DPC-AJ1951-induced cAMP production; assay type: functional, cell-based; outline: as §1
Substance-K receptor = Substance-K receptor (Homo sapiens, UniProt P21452); test: Inhibition of neurokinin 2 receptor
Substance-K receptor, sequence (P21452 whole entry): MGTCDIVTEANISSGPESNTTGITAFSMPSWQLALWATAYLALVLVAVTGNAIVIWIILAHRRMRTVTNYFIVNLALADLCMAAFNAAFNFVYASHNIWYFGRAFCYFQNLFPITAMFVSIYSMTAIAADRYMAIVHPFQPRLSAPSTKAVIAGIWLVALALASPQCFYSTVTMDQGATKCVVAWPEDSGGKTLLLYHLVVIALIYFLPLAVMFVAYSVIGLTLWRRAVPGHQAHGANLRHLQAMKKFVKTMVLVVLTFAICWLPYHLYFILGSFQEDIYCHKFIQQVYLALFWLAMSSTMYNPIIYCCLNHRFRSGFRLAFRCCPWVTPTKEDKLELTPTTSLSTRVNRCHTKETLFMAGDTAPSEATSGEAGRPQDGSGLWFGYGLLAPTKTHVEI

C-X-C chemokine receptor type 3 (Homo sapiens), sequence (P49682 whole entry): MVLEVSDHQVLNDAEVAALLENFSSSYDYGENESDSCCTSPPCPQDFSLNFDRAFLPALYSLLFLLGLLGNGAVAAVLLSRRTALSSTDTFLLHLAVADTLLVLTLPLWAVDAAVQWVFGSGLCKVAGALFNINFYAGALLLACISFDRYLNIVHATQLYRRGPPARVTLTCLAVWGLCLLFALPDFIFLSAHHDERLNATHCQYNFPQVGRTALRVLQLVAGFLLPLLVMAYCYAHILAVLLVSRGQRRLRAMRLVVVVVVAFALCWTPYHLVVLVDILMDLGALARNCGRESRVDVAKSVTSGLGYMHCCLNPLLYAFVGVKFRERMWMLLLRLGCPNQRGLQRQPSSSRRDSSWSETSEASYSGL
C-C chemokine receptor type 4 (Homo sapiens), sequence (P51679 whole entry): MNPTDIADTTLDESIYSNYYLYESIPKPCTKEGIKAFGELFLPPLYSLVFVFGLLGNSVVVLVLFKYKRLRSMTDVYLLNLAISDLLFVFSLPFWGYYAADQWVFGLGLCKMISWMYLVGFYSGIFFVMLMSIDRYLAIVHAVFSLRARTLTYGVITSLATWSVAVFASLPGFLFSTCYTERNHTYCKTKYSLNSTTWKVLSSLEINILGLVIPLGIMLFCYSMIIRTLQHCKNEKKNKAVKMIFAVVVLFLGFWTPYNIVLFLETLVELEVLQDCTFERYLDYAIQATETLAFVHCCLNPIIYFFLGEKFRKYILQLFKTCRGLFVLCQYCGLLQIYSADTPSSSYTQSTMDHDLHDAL
C-C chemokine receptor type 3 (Homo sapiens), sequence (P51677 whole entry): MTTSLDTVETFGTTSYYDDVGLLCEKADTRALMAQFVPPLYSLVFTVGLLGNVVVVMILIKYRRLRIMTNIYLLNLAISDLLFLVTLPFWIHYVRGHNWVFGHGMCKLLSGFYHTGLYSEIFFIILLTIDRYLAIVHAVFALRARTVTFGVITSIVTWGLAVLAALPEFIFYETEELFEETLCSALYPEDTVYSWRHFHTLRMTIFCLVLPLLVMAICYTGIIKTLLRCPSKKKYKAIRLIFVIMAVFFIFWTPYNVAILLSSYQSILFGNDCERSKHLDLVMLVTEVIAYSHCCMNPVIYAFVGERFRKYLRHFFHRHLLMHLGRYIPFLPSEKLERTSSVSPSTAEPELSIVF
C-C chemokine receptor type 2 (Homo sapiens), sequence (P41597 whole entry, looked up): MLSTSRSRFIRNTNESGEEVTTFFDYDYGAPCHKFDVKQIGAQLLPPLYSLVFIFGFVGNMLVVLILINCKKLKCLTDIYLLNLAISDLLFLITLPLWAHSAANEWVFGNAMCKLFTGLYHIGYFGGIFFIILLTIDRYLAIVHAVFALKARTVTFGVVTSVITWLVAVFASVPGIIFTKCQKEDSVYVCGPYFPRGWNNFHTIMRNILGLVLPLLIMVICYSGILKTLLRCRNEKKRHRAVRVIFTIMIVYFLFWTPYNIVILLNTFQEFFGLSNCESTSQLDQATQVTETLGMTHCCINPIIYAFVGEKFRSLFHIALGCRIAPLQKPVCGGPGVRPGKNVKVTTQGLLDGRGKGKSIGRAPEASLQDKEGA
C-C chemokine receptor type 1 (Homo sapiens), sequence (P32246 whole entry): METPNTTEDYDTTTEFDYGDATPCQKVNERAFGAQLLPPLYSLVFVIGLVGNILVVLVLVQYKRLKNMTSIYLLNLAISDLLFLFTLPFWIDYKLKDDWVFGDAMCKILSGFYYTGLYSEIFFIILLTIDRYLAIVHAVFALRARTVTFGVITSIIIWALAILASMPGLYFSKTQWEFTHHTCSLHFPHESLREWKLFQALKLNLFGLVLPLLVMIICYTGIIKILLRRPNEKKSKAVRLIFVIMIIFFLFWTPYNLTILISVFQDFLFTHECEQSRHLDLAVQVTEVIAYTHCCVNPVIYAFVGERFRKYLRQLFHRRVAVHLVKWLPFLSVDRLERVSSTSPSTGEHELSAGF
C-C chemokine receptor type 5 (Homo sapiens), sequence (P51681 whole entry, looked up): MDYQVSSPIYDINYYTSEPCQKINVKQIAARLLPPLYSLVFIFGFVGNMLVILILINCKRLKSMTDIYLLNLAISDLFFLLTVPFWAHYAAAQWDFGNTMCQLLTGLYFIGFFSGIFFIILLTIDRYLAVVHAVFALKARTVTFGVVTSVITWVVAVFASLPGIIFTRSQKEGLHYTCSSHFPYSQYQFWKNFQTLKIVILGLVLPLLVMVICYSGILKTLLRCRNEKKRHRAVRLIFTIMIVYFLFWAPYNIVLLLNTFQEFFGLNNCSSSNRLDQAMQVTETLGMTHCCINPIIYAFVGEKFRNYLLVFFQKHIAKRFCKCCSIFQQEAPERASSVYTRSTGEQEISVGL
Alpha-1D adrenergic receptor, sequence (P25100 whole entry): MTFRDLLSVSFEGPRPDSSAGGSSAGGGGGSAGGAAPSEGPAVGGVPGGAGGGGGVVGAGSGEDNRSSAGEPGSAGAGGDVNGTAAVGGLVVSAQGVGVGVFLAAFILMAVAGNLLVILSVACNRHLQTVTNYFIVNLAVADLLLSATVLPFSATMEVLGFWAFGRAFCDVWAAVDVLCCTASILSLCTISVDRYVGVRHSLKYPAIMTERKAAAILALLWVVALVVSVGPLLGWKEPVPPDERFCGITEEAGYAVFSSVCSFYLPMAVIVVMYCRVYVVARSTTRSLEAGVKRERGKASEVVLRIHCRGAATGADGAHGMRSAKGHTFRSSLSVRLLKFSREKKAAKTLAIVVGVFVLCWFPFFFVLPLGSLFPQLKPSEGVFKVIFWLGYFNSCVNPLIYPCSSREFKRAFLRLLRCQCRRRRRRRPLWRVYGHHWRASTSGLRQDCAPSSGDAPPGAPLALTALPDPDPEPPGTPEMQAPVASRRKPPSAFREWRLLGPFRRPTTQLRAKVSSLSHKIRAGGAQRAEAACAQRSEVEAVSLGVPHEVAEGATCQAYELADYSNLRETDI
C-X-C chemokine receptor type 2 (Homo sapiens), sequence (P25025 whole entry): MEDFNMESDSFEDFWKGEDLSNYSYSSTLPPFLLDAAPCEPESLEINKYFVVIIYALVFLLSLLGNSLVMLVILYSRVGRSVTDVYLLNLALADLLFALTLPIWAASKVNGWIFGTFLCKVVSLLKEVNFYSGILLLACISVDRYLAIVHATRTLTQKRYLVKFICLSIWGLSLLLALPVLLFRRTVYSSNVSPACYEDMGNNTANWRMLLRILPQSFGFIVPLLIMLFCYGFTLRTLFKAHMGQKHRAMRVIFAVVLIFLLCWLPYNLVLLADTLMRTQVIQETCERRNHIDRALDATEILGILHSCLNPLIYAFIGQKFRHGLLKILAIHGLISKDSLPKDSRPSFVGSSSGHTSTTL
5-hydroxytryptamine receptor 2C (Homo sapiens), sequence (P28335 whole entry): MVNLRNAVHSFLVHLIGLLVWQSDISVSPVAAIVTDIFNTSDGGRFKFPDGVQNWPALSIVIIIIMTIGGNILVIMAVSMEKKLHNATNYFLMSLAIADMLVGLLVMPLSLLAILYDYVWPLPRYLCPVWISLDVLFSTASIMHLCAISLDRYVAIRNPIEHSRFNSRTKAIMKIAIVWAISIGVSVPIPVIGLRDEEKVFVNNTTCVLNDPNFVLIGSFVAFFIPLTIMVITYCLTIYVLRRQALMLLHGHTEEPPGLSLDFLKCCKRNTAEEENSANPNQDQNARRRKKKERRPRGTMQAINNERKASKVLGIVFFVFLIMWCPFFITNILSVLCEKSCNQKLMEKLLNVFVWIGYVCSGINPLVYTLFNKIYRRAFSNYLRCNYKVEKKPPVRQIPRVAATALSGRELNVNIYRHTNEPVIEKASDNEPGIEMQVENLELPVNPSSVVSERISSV
Histamine H1 receptor (Homo sapiens), sequence (P35367 whole entry): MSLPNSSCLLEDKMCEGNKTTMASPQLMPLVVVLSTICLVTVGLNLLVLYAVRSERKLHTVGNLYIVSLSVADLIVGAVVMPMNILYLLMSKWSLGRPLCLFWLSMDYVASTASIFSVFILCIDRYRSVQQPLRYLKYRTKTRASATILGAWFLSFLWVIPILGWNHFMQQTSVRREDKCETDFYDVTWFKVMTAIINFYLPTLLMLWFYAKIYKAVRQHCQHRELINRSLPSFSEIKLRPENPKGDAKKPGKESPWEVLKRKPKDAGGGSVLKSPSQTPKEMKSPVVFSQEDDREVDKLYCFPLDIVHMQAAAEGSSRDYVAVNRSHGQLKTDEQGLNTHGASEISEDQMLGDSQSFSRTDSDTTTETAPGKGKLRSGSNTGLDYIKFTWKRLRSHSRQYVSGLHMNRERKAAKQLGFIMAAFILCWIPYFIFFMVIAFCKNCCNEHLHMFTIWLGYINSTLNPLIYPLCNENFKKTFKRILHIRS
Alpha-2A adrenergic receptor (Homo sapiens), sequence (P08913 whole entry): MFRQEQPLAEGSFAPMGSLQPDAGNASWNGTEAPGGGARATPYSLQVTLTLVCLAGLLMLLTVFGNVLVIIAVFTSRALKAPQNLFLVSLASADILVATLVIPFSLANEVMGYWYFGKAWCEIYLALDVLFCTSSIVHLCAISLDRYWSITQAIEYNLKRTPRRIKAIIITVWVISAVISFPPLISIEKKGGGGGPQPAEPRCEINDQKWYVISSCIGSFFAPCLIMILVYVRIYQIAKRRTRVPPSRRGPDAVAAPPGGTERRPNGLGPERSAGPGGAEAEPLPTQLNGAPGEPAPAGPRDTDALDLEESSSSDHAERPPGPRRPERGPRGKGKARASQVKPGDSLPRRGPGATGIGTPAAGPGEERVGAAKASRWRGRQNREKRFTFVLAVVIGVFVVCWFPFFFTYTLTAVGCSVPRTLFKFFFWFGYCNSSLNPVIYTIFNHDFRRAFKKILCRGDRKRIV

Q: `CC[C@@H]1O[C@](/C=C/C2CC2)(C(F)(F)F)c2c(ccc(F)c2F)NC1=O` was tested. Which Activity [1] did it give?
A: Its Activity is “inactive”.

Q: And the Activity [2]?
A: The Activity was “inactive”.

Q: And the Activity [3]?
A: Its Activity is “inactive”.

Q: What about the Activity [4] of the same molecule?
A: Its Activity is “inactive”.

Q: And the Activity [5]?
A: The Activity was “Active”.

Q: And the Activity [6]?
A: The Activity was “inactive”.

Q: And the Activity [7]?
A: Its Activity is “inactive”.

Q: And the Activity [8]?
A: Its Activity is “Active”.

Q: What about the pIC50 [9] of the same molecule?
A: The pIC50 was 6.00.

Q: What about the Activity [10] of the same molecule?
A: The Activity was “inactive”.

Q: And the Activity [11]?
A: The Activity was “inactive”.

Q: And the Activity [12]?
A: The Activity was “inactive”.

Q: What about the pIC50 [13] of the same molecule?
A: Its pIC50 is 4.98.

Q: What about the pIC50 [14] of the same molecule?
A: The pIC50 was 4.82.

Q: What about the Activity [15] of the same molecule?
A: Its Activity is “inactive”.

Q: And the pIC50 [16]?
A: The pIC50 was 4.17.

Q: What about the Activity [17] of the same molecule?
A: The Activity was “inactive”.

Q: What about the Activity [18] of the same molecule?
A: The Activity was “inactive”.

Q: And the Activity [19]?
A: The Activity was “inactive”.

Q: What about the pIC50 [20] of the same molecule?
A: Its pIC50 is 4.86.

Q: And the pIC50 [21]?
A: Its pIC50 is 5.24.

Q: And the Activity [22]?
A: Its Activity is “Active”.

Q: And the pIC50 (Substance-K receptor)?
A: The pIC50 was 4.55.

— ChEMBL document CHEMBL1156459, “Discovery of a small molecule antagonist of the parathyroid hormone receptor by using an N-terminal parathyroid hormone peptide probe” (Proc Natl Acad Sci U S A, 2007)
